In the EternaBench riboswitch data:

Assays:
MS2 coat protein [1] = assay: apparent Kd, MS2 coat protein; higher = weaker binding; RNA-MaP array; theophylline 2 mM where present
Outline: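 The titrant was SNAP-549-labelled MS2 coat protein, run from 0.7 or 1.5 nM in doubling steps to 3 µM. It was applied to designs transcribed by stalled E. coli RNA polymerase on Illumina sequencing-chip clusters, without ligand first and then with constant ligand, in 100 mM Tris-HCl pH 7.5, 80 mM KCl, 4 mM MgCl2, BSA, DTT, yeast tRNA and Tween-20. The apparent Kd is the median of filtered per-cluster binding-curve fits, with green signal normalised to red-channel RNA signal and control-cluster median Fmax.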

MS2 coat protein [2] = assay: apparent Kd, MS2 coat protein; higher = weaker binding; RNA-MaP array
Outline: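 The designed RNAs, transcribed from sequenced DNA templates on an Illumina sequencing chip, were incubated with fluorescently labeled MS2 coat protein at room temperature. Protein ranged from 1.5 nM to 3 μM, with 0.8–1.5 h incubation at the lowest and 10–20 min at the highest concentrations, in Tris-HCl pH 7.5 buffer with KCl, MgCl2, BSA, DTT, tRNA and Tween20, with or without input ligand. The median of per-cluster binding-curve fits gives the apparent Kd, and designs measured on fewer than 10 clusters were excluded.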

[3] = designed as: ON switch for theophylline, no ligand
[4] = ligand present: theophylline, designed as: ON switch for theophylline
[5] = designed as: ON switch for flavin mononucleotide, no ligand
[6] = ligand present: flavin mononucleotide, designed as: ON switch for flavin mononucleotide
[7] = designed as: OFF switch for flavin mononucleotide, no ligand
[8] = ligand present: flavin mononucleotide, designed as: OFF switch for flavin mononucleotide
[9] = designed as: OFF switch for tryptophan, no ligand
[10] = ligand present: tryptophan, designed as: OFF switch for tryptophan

Row | Sequence | apparent Kd (MS2 coat protein [2]; [5]) | apparent Kd (MS2 coat protein [2]; [6]) | apparent Kd (MS2 coat protein [2]; [7]) | apparent Kd (MS2 coat protein [2]; [8]) | other results
1 | AUAGUCUUGAGUGAUACCAGACUACAUGAGGAUCACCCAUGUUUCUUUUGGUUAUCAUGUGUCCCUUGGCAGCACGCAUGUAUAG | – | – | – | – | apparent Kd (MS2 coat protein [1]; designed as: OFF switch for theophylline, no ligand): 16.4 nM; apparent Kd (MS2 coat protein [1]; ligand present: theophylline, designed as: OFF switch for theophylline): 65.8 nM
2 | AUUUAUGGUCGUGAUACCAGACAUACAUGAGGAUCACCCAUGUGAAAUAACAUAAUUUAGGUCCCUUGGCAGCACUUUUUAAUUA | – | – | – | – | apparent Kd (MS2 coat protein [1]; [3]): 53.8 nM; apparent Kd (MS2 coat protein [1]; [4]): 38.3 nM
3 | AGGCUUAAAAUGGAGGAUAUCUGUCGCAAAACAUGAGGAUCACCCAUGUACAUAAUGGGCACCACAGAGAAGGCCAUGUACUUUUC | 27.5 nM | 11.7 nM | – | – | –
4 | GAUUGGCUAGGAUAUACAGUGUCUAAGUCGACACCGUGAUAACAUGAGGAUCACCCAUGUAGAAGGAGCACAAA | – | – | 6.78 nM | 11.4 nM | –
5 | GACAUCAUAGGAGGAUAUGUUUUCUAAAGACUGACAGAAGGCCAGAACAGUAAGAACAAAAGACAUGAGGAUCACCCAUGUGUU | 16.6 nM | 9.36 nM | – | – | –
6 | AAAAUGGAUUGAACAUGAGGAUCACCCAUGUCCUGCCCGCAUUAGGAUAUCGAUAACUUGAGUACCGAGAAGGAAUGAUGAUCG | 12.6 nM | 13.2 nM | – | – | –
7 | CCCACGUACGAGAAGGCACCGGUUUGAUCCACGUAAGUCCUUUACAUGAGGAUCACCCAUGUAGGUGAGGAUAUCGUCAUGACU | – | – | 160 nM | 264 nM | –
8 | AAGGAACAUGAGGAUCACCCAUGUGCUUGCCAGCAAGGAUAUGGUUGUGACAUCUAUAUGCCAGAAGGUGCCGGAC | 286 nM | 85.6 nM | – | – | –
9 | AGUGGACUGAGGCAGGAUAUCUAUUCAGGAACAUGAGGAUCACCCAUGUCAUGAAAUGACUCGUGAGAGAAGGGCCGUCAACUUAU | 22.9 nM | 29.5 nM | – | – | –
10 | CCACGGAGUUUAGGAUAUGUCGGCUUGGAGUUUACAGAAGGAAAUUGCGCAGCCACAUGAGGAUCACCCAUGUUCGGAAAUACG | 31 nM | 21.4 nM | – | – | –
11 | GCUCAGGAAGGAUAUACUGAAGCUAACAUGAGGAUCACCCAUGUCCUAGGUAAGUAUCUGGUAGAAGGUCCGCGUA | – | – | 24.9 nM | 32.5 nM | –
12 | AGGAGACAUGAGGAUCACCCAUGUCCAGAUACCAGAAUGUCUUUGUUCCCUUGGCAGCUGUGGAAAUCUGACCUGCCUCGGUCUG | – | – | – | – | apparent Kd (MS2 coat protein [2]; [3]): 14.2 nM; apparent Kd (MS2 coat protein [2]; [4]): 15.7 nM
13 | GAACAUCGAGGAUAUACAUGAGGAUCACCCAUGUAUUAGAGGGUGCCCUAGCUCAAAAGUAGAAGGCGACAGGU | – | – | 9.8 nM | 12.7 nM | –
14 | UCAGUGGGUUCGGCCGCCACUUGAGUGAUGGUGCCUCAAUAAGUCUACAUGAGGAUCACCCAUGUAAGGACCGGGAAUUUUAUGG | – | – | – | – | apparent Kd (MS2 coat protein [2]; [9]): 35.3 nM; apparent Kd (MS2 coat protein [2]; [10]): 32.5 nM
15 | CUGAAGUCUGACCCUCGAAACAUGAGGAUCACCCAUGUAGUCAGAAGGCGAUUGUGAGCAGGAAUCGAGGAUAUGAACUAGUUU | – | – | 7.72 nM | 10 nM | –
16 | UAAUUCAGGGAGAAGGUCUGAUCGUAACAUGCAGAAGGAUAUCCCAAUAACAUGAGGAUCACCCAUGUUUUGUUAUGCGUCAAC | 83 nM | 19.8 nM | – | – | –
17 | AAUGACGCGAAGAAGGACUGAUACCAGCUAAAAGUAGGAUAUUCUGAACGUGGACGGUUUACAUGAGGAUCACCCAUGUAUGAA | – | – | 9.29 nM | 9.01 nM | –
18 | CCAGGACAUGAGGAUCACCCAUGUACGGUCAGCGAAGGAUAUAUUGCGUGGCGAGUGCUGAUAGAAGGUCGUAAAC | 15 nM | 10.9 nM | – | – | –
19 | UACGUGUUAGGAUAUCGAGUAGUAUGGCUGGCCUGCAAAACCGAGAAGGAACAUGAGGAUCACCCAUGUAUCUU | – | – | 8.05 nM | 11.3 nM | –
20 | GCUAGCGGUAAGAAGGCAUAGACCAAAACUUCAUGAGGAUAUUAUUUGCGGCAUUCGCUCCAAGGACAUGAGGAUCACCCAUGU | 15.4 nM | 16.3 nM | – | – | –
21 | AAGCCCAGGACGGCCGCCACUGUAAAAUGGUGGUUCGCCUGUAAGAACAUGAGGAUCACCCAUGUCAGGACCGGGUCCACGAGUU | – | – | – | – | apparent Kd (MS2 coat protein [2]; [9]): 17.6 nM; apparent Kd (MS2 coat protein [2]; [10]): 27.1 nM
22 | GGAUAACCGAAGAAGGAGGUUUGUAUGGAAUACCUAGGAUAUUCGCGAGCGUGGGCCACAUGAGGAUCACCCAUGUCGGCAGUU | – | – | 12.8 nM | 10.4 nM | –
23 | AAAUUACACGAGAAGGGCAGUGAAUAUCUGUCUGCAGGAUAUCGCUACAUGAGGAUCACCCAUGUUUUCAGUAGUACUAGCGAA | – | – | 9.74 nM | 9.06 nM | –
24 | AGCGCUUAACCAUAGGAUAUAUUGAUCAUUACAUGAGGAUCACCCAUGUGUCGAAGAAGGCAAUCAUAGAAGGAUGUCAUGUCGCU | 26.7 nM | 17.3 nM | – | – | –
25 | GAAAUAUAGUCAGGAUAUCAGGACAUGAGGAUCACCCAUGUACUGAAUGGGCUGGUGAAAAGAGAUGAGAAGGGACACACUAGA | – | – | 6.23 nM | 5.78 nM | –
26 | UCUAAACAUGAGGAUCACCCAUGUGAUUUACUCGCAGGAUAUGAGAGCUUGCACACGCAAUCAGAAGGGCGUCGAA | 36.6 nM | 28.7 nM | – | – | –
